Measured values published in ChEMBL document CHEMBL4402580, “Structure-Activity Relationship Studies of Tetrahydroquinolone Free Fatty Acid Receptor 3 Modulators” (J Med Chem, 2020).
Blank lines part the entries; values can stand above or below the molecule they belong to. Active and inactive are the calls of the source. The rule behind the calls is not given here.

Key:
[1] = target: T1, Free fatty acid receptor 3 (Homo sapiens) (UniProt O14843)
T1 sequence (whole entry): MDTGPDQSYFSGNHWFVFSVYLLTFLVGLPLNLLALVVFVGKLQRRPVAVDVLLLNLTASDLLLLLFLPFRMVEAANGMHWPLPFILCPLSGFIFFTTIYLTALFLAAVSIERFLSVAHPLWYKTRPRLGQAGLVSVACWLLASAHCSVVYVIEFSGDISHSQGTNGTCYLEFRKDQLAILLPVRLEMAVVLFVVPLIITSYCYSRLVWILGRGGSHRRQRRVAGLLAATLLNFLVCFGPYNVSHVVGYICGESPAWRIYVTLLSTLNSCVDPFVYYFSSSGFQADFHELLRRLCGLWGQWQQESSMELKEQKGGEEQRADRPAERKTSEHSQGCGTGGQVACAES

[2] = target: T1, Free fatty acid receptor 3 (Homo sapiens); assay: (§1) Positive allosteric modulation at human FFA3 receptor stably expressed in Flp-In T-Rex HEK293 cells cotransfected with eYFP assessed as inhibition of forskolin-induced cAMP production measured after 1 hr in presence of 1 uM propionate by fluorescence plate reader assay; format: functional, cell-based
[3] = target: Free fatty acid receptor 1 (Homo sapiens) (UniProt O14842); assay: Agonist activity at human C-terminal eYFP tagged FFA1 receptor stably expressed in HEK293T cells cotransfected with nano-luciferase assessed as recruitment of beta-arrestin2 at 10 uM followed by TUG-770 addition prior to compound treatment by BRET assay; format: cell-based
[4] = target: T2, Free fatty acid receptor 4 (Homo sapiens) (UniProt Q5NUL3); assay: Agonist activity at human C-terminal eYFP tagged FFA4 receptor stably expressed in HEK293T cells cotransfected with nano-luciferase assessed as recruitment of beta-arrestin2 at 10 uM followed by TUG-891 addition prior to compound treatment by BRET assay; format: cell-based
T2 sequence (whole entry): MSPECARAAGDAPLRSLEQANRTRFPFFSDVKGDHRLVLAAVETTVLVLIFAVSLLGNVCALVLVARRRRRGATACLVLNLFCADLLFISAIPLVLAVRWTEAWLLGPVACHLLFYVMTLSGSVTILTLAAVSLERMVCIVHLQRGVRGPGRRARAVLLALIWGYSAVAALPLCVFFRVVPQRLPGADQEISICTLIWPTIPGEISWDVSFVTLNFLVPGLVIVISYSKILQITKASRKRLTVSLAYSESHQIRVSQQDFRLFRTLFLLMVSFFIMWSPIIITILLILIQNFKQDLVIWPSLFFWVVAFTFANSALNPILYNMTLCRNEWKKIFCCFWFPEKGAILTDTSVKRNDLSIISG

[5] = target: T3, Free fatty acid receptor 2 (Homo sapiens) (UniProt O15552); assay: Agonist activity at human C-terminal eYFP tagged FFA2 receptor stably expressed in Flp-In T-Rex 293 cells assessed as inhibition of forskolin-induced cAMP production at 10 uM after 30 mins by HTR-FRET assay; format: functional, cell-based
T3 sequence (whole entry): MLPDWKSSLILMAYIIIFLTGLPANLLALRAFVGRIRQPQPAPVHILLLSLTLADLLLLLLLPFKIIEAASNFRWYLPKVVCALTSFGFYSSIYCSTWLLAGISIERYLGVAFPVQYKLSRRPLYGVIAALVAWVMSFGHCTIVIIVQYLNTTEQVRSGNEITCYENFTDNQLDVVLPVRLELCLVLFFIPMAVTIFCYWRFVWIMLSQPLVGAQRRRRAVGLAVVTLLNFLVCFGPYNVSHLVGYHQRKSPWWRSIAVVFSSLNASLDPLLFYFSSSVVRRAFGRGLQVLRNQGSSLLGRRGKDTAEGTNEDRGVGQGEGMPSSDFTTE

[6] = target: G-protein coupled receptor 84 (Homo sapiens) (UniProt Q9NQS5); assay: Agonist activity at human C-terminal Gia tagged GPR84 receptor stably expressed in Flp-In T-Rex 293 cells assessed as inhibition of forskolin-induced cAMP production at 10 uM after 45 mins by HTR-FRET assay; format: functional, cell-based
[7] = target: Voltage-dependent L-type calcium channel subunit alpha-1C (Homo sapiens, UniProt Q13936); assay: Displacement of [3H]-PN200-110 from recombinant full length human L-type calcium channel expressed in HEK293 cells at 10 uM incubated for 120 mins by radiometric scintillation counting method; format: cell-based; details: hek293, 2 h
[8] = Chemical stability of compound in DMSO at 25 degree C measured after 7 days by NMR analysis; format: physicochemical; details: read-out: Stability
[9] = Chemical stability of compound in DMSO assessed as compound degradation at 25 degree C measured after 30 days by NMR analysis; format: physicochemical; details: 720 h
[10] = target: T4, Free fatty acid receptor 3 (Mus musculus) (UniProt Q3UFD7); assay: Agonist activity at FFA3 in C57/BL6 mouse DRG neurons assessed as increase in intracellular calcium level at 5 uM by Fura-8/AM staining based inverted fluorescence microscopy; format: functional, cell-based
T4 sequence (whole entry): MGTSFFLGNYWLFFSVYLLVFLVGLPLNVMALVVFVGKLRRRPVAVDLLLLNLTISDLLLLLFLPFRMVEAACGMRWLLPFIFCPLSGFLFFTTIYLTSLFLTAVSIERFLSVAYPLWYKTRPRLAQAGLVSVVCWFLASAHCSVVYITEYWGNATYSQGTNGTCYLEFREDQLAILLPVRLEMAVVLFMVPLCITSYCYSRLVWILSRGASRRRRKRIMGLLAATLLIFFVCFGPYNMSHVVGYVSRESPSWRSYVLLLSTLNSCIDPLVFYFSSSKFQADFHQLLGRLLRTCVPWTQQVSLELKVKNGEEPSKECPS
Outline: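 Mouse colonic-innervating DRGs (T9–L2), wild-type C57/BL6 and FFA3 knockout, digested with papain/L-cysteine then collagenase/dispase, triturated, cultured overnight on matrigel. Cells loaded with Fura 8-AM (3 μM, 20 min, 37 °C), perfused with HEPES buffer pH 7.4, ligand applied 3 min, then ionomycin 5 μM as positive control. Read-out: relative fluorescence by real-time imaging; N = 3 mice per genotype.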

[11] = test system: DRG neuron; assay: Effect on intracellular calcium level in FFA3 knock out C57/BL6 mouse DRG neurons at 5 uM by Fura-8/AM staining based inverted fluorescence microscopy; format: functional, cell-based
Outline: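 DRGs from T9–L2 spinal cord of FFA3 knock-out and wild-type C57/BL6 mice; papain/L-cysteine then collagenase/dispase digestion (20 min each, 37 °C), trituration, matrigel coverslips, overnight culture in DMEM/10% FCS. Fura 8-AM (3 μM) loading 20 min, 37 °C; perfusion with HEPES buffer pH 7.4 at room temperature; ligand applied 3 min, then ionomycin 5 μM. Relative fluorescence; N = 3 mice.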

[12] = Chemical stability of compound in DMSO at 4 degree C measured after 7 days by NMR analysis; format: physicochemical; details: read-out: Stability
[13] = Chemical stability of compound in DMSO at 4 degree C measured after 30 days by NMR analysis; format: physicochemical; details: read-out: Stability
[14] = target: T5, Free fatty acid receptor 3 (Homo sapiens, UniProt O14843); assay: as §1; format: functional, cell-based
T5 sequence (O14843 whole entry): T1 sequence (whole entry)

[15] = target: T1, Free fatty acid receptor 3 (Homo sapiens); remark: listed apart in the source
[16] = target: T1, Free fatty acid receptor 3 (Homo sapiens); assay: Negative allosteric modulation at human FFA3 receptor stably expressed in Flp-In T-Rex HEK293 cells cotransfected with eYFP assessed as effect on forskolin-induced cAMP production at 30 uM measured after 1 hr in presence of 3 uM propionate by fluorescence plate reader assay
[17] = target: T5, Free fatty acid receptor 3; assay: Agonist activity at human FFA3 receptor stably expressed in Flp-In T-Rex HEK293 cell membrane assessed as stimulation of [35S]-GTPgammaS binding measured after 1 hr in presence of GDP by liquid scintillation spectrometry
[18] = target: T5, Free fatty acid receptor 3

Chain of Free fatty acid receptor 1 (Homo sapiens) (O14842 whole entry): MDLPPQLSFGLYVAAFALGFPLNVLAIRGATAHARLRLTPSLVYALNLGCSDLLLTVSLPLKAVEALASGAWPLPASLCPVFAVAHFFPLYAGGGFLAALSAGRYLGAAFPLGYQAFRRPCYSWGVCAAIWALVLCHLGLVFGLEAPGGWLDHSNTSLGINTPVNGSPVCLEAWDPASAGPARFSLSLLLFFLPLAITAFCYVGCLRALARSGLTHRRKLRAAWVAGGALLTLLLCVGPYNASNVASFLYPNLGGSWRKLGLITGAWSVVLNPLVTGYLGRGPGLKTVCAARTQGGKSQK
Chain of Voltage-dependent L-type calcium channel subunit alpha-1C (Q13936 whole entry): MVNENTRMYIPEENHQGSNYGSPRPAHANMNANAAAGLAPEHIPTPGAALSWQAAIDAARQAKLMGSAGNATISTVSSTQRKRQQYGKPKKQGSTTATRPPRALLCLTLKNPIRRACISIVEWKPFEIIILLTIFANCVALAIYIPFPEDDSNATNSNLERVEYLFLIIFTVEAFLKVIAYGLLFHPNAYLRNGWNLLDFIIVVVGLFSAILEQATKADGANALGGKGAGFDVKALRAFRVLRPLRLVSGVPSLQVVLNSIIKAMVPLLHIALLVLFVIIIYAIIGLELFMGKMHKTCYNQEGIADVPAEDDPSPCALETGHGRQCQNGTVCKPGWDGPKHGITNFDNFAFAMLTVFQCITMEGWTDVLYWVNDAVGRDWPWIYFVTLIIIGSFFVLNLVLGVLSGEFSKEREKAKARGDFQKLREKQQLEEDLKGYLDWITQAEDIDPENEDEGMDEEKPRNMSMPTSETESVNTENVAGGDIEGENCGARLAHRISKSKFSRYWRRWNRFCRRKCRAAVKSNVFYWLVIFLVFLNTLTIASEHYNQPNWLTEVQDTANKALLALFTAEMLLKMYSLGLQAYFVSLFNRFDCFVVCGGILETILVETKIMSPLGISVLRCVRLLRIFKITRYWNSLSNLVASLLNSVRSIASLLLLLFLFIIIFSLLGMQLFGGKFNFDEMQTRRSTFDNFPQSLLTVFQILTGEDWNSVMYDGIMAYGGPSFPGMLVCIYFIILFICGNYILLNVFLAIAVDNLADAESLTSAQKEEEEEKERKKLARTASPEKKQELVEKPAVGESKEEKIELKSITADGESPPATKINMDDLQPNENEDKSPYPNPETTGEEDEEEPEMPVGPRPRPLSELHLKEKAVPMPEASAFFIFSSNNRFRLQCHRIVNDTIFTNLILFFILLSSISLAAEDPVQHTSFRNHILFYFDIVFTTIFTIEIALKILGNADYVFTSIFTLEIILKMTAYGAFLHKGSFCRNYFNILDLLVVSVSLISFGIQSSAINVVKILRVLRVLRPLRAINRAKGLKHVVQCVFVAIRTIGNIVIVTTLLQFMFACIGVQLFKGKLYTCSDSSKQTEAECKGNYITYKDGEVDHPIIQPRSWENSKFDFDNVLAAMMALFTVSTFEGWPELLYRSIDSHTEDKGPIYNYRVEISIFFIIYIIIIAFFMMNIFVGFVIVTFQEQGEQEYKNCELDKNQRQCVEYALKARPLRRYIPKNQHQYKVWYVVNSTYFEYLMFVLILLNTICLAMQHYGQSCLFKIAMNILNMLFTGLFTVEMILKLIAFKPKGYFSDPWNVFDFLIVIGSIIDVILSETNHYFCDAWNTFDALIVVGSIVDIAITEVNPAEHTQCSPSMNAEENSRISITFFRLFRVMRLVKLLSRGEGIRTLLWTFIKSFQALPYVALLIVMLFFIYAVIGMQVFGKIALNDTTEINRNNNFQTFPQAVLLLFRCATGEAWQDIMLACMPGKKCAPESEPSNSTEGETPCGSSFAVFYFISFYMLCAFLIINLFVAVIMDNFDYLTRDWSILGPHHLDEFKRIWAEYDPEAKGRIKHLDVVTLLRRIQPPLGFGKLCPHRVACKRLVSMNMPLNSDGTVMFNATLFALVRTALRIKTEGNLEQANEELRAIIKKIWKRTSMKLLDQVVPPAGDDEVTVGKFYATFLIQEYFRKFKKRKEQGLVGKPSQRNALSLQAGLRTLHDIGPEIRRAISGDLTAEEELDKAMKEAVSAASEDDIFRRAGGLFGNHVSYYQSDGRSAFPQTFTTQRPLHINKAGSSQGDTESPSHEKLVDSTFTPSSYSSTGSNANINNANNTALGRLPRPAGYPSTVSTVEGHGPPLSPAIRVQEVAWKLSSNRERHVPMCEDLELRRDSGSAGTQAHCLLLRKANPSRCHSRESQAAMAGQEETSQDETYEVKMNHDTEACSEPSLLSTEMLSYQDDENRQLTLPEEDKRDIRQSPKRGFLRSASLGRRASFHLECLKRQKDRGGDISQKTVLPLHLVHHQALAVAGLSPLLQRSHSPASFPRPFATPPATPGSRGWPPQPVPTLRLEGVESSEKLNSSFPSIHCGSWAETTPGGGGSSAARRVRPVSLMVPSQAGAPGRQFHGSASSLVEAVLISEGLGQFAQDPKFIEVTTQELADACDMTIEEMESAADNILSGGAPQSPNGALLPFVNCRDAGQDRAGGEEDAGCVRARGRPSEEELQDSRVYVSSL
Chain of G-protein coupled receptor 84 (Homo sapiens) (Q9NQS5 whole entry): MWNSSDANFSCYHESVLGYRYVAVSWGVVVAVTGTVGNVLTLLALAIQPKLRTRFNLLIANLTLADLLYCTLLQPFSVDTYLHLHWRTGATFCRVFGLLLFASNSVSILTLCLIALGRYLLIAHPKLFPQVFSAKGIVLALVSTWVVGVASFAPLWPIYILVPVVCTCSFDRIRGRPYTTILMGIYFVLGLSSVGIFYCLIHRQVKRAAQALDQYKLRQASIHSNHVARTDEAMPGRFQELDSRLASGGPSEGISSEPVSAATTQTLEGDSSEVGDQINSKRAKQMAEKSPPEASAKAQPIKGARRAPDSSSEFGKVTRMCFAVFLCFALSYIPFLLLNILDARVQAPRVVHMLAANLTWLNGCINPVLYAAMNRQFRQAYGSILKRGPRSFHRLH

SMILES: COC(=O)C1=C(C)NC(C)=C(C(=O)Nc2ccccc2C)C1CC(C)C (centres undefined)
pEC50 [1]: inactive

SMILES: CC1=C(C(=O)Nc2ccccc2C)C(CC(C)C)C(C(=O)c2ccccc2)=C(C)N1 (centres undefined)
pEC50 [2]: inactive | pEC50 [1]: inactive

Activity [3]: inactive | Activity [4]: inactive | Activity [5]: inactive | Activity [6]: inactive | inhibition (INH) [7]: Not Active
SMILES: CC1=C(C(=O)Nc2cc(Cl)ccc2Cl)C(c2ccco2)C2=C(CCCC2=O)N1 (centres undefined)

SMILES: Cc1ccccc1NC(=O)c1c(C)nc2c(c1-c1ccco1)C(=O)CCC2
pEC50 [2]: inactive | pEC50 [1]: inactive

SMILES: CC1=C(C(=O)Nc2cc(Cl)ccc2Cl)C(CNC(=O)OC(C)(C)C)C2=C(CCCC2=O)N1 (centres undefined)
pEC50 [1]: inactive

SMILES: Cc1ccccc1NC(=O)C1=C(c2ccccc2)NC2=C(C(=O)CCC2)C1c1ccco1 (centres undefined)
pEC50 [1]: inactive

Activity [3]: inactive | Activity [4]: inactive | Activity [5]: inactive | Activity [6]: inactive | inhibition (INH) [7]: Not Active | remaining at 168 h [8]: 100% | Stability [9]: Unstable | Activity [10]: Active | remaining at 168 h [12]: 100% | remaining at 720 h [13]: 100%
SMILES: CCCC1C(C(=O)Nc2cc(Cl)ccc2Cl)=C(C)NC2=C1C(=O)CCC2 (centres undefined)
Activity [11]: inactive

SMILES: CCN(CC)CCOCC1C(C(=O)Nc2cc(Cl)ccc2Cl)=C(C)NC2=C1C(=O)CCC2 (centres undefined)
pEC50 [1]: inactive

SMILES: CC1=C(C(=O)Nc2ccccc2C)C(c2ccco2)C2=C(CCCC2=O)N1 (centres undefined)
EC50 [14]: 0.537 µM | Activity [3]: inactive | Activity [4]: inactive | Activity [5]: inactive | Activity [6]: inactive | inhibition (INH) [7]: Not Active

SMILES: CC1=C(C(=O)Nc2cc(Cl)ccc2Cl)C(CC2CCNCC2)C2=C(CCCC2=O)N1 (centres undefined)
pEC50 [1]: inactive

SMILES: CC1=C(C(=O)Nc2ccccc2C)C(c2ccccc2Br)C2=C(CCCC2=O)N1 (centres undefined)
pEC50 [15]: inactive

Activity [3]: inactive | Activity [4]: inactive | Activity [5]: inactive | Activity [6]: inactive | inhibition (INH) [7]: Not Active
SMILES: CC1=C(C(=O)Nc2cc(Cl)ccc2Cl)C(C2CCCC2)C2=C(CCCC2=O)N1 (centres undefined)

SMILES: CC1=C(C(=O)Nc2cc(Cl)ccc2Cl)C(CN)C2=C(CCCC2=O)N1 (centres undefined)
pEC50 [1]: inactive

SMILES: CC1=C(C(=O)Nc2cc(Cl)ccc2Cl)C(CC2CCN(C(=O)OC(C)(C)C)CC2)C2=C(CCCC2=O)N1 (centres undefined)
pEC50 [1]: inactive | Activity [16]: Active

SMILES: COC(=O)C1=C(C)NC2=C(C(=O)CCC2)C1CC(C)C (centres undefined)
pEC50 [1]: inactive

EC50 [17]: 10.7 µM | EC50 [18]: 11.7 µM
SMILES: CCC(=O)O [PROPIONIC ACID]

SMILES: CC1=C(C(=O)c2ccccc2)C(CC(C)C)C2=C(CCCC2=O)N1 (centres undefined)
pEC50 [1]: inactive
